Assay [1] can be described thus: DPPH radical scavenging assay. The note with it: antioxidant activity. In outline:
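Test material was polyphenolic-rich plant extracts from pressurized 50% ethanol extraction at 80 °C, microfiltration at 0.45 μm, then nanofiltration on a 200–300 Da polyamide membrane. A modified literature method was used: graded concentrations of extract or standard were mixed with methanolic DPPH solution and absorbance was read at 519 nm. Data were reported as mean ± standard deviation (n = 3).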

The target in assay [2] is T1, LOX (Glycine max, UniProt P08170).
T1 sequence (P08170 1-839): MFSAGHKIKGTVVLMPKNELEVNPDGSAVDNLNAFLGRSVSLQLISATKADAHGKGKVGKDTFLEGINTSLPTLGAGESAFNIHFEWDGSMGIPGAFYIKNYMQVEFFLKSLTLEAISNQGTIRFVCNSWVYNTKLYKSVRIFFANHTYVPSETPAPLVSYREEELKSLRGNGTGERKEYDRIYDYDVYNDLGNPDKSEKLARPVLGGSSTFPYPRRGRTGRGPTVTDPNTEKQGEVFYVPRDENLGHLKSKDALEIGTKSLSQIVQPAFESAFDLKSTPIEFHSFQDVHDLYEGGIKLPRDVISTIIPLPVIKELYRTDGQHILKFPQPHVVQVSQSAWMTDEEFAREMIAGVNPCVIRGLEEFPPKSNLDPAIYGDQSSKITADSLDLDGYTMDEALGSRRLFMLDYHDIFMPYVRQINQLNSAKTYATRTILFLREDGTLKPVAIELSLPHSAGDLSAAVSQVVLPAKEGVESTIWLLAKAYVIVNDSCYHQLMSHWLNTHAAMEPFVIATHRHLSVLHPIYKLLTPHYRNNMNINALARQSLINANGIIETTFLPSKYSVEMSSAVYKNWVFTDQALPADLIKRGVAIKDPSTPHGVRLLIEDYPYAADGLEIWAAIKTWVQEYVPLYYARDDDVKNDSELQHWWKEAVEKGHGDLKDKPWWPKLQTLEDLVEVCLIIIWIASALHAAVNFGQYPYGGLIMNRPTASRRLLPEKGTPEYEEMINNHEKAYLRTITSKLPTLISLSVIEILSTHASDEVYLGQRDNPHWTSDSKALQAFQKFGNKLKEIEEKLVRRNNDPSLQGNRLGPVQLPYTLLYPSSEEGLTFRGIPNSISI
As to the kind of experiment: LOX inhibition, spectrophotometric assay. It is filed as biochemical.

The target in assay [3] is T2, α-amylase from hog pancreas (Sus scrofa, UniProt P00690).
T2 sequence (P00690 16-511): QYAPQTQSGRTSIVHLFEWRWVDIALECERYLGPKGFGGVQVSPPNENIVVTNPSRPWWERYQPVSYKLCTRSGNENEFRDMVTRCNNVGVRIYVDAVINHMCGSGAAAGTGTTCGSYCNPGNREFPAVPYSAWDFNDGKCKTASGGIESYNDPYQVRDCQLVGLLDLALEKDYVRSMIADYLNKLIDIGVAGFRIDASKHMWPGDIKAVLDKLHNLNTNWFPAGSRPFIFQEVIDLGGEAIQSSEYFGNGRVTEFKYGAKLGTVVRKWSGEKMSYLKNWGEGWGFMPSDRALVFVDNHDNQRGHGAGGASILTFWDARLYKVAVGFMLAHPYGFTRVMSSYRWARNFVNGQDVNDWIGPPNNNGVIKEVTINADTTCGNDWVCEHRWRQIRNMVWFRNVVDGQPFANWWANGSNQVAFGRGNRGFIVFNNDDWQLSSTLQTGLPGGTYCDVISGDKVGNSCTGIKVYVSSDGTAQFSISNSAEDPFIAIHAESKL
As to the kind of experiment: biochemical.

Assay [4] addresses α-glucosidase from Saccharomyces cerevisiae (Saccharomyces cerevisiae, UniProt P53341). As to the kind of experiment: α-Glucosidase inhibition assay. It is filed as biochemical.

The IC50 is the concentration needed to halve the response being measured. A higher IC50 goes with weaker potency in that assay.

α-glucosidase from Saccharomyces cerevisiae, sequence (P53341 whole entry): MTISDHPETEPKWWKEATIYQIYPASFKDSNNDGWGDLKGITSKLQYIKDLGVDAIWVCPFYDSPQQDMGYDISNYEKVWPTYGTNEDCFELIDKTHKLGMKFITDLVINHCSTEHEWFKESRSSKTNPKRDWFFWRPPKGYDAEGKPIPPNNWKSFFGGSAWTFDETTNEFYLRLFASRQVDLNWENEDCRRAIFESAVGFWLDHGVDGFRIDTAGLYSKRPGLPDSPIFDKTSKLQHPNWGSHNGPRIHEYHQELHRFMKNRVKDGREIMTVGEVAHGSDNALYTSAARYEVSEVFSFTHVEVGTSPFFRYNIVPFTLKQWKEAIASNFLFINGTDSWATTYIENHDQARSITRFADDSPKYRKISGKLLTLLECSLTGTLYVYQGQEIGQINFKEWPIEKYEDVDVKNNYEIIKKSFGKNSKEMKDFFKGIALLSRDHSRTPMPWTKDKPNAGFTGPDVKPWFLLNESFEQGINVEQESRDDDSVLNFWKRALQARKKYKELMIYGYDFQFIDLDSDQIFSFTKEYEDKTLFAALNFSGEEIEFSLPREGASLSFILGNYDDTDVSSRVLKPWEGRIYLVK

In the case of `O=C1O[C@H]([C@@H](O)CO)C(O)=C1O` [ascorbic acid (vitamin C), ascorbic acid], the “DPPH, EC50” value in assay [1] was 3.6 ± 0.2 µg/mL.
Regarding `O=C(/C=C/c1ccc(O)c(O)c1)O[C@@H]1C[C@](O)(C(=O)O)C[C@@H](O)[C@H]1O` [chlorogenic acid], the half-maximal inhibitory concentration (IC50) is 230 µM in assay [2] and 5.19 µM in assay [3].
For the compound `O=c1c(O[C@@H]2O[C@H](CO)[C@@H](O)[C@H](O)[C@H]2O)c(-c2ccc(O)c(O)c2)oc2cc(O)cc(O)c12` [isoquercitrin, quercetin-3-β-qlucoside], the values for the IC50 in assay [4], in assay [2] and in assay [3] were 16.8 µM, 212 µM and 20.8 µM, respectively.
For the compound `O=c1cc(-c2ccc(O)c(O)c2)oc2cc(O)cc(O)c12` [luteolin], the values for the half-maximal inhibitory concentration (IC50) in assay [4], in assay [2] and in assay [3] were 100 µM, 109 µM and 68.2 µM, respectively.
In the same order, the values of `O=C(/C=C/c1ccc(O)c(O)c1)O[C@H](Cc1ccc(O)c(O)c1)C(=O)O` [rosmarinic acid] are 12 µM, 306 µM and 2.55 µM.
In the same order, the values of `C[C@@H]1O[C@@H](OC[C@H]2O[C@@H](Oc3c(-c4ccc(O)c(O)c4)oc4cc(O)cc(O)c4c3=O)[C@H](O)[C@@H](O)[C@@H]2O)[C@H](O)[C@H](O)[C@H]1O` [rutin] are 10.8 µM, 75.8 µM and 18.7 µM.
